Experimental data reported in ChEMBL document CHEMBL1949569, “Galactolipids from Bauhinia racemosa as a new class of antifilarial agents against human lymphatic filarial parasite, Brugia malayi” (Eur J Med Chem, 2012).
Converted amounts (≈) assume the structure as drawn. The source made the active and inactive calls. The calls are words filed in the database; no cut-off is given here.

Legend:
Vero = test: (§1) Cytotoxicity against african green monkey Vero cells after 72 hrs by resazurin dye-based fluorimetric analysis; assay type: cell-based; conditions: chlorocebus sabaeus, vero, 72 h
In short: (§2)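 Vero cells were seeded at 10,000 per well and left overnight at 37 °C in CO2. Samples were tested in triplicate from a 300 µg/mL top concentration in 3:1 serial dilutions, with drug-free and cell-free controls. Resazurin was added after 72 h drug exposure for 2–4 h, then read at ex 536/em 588 nm. CC50 was taken from fluorescence vs concentration.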

Brugia malayi [1] = test: Antifilarial activity against microfilariae Brugia malayi after 48 hrs by MTT assay; assay type: functional, organism-based
[2] = Selectivity ratio of CC50 for african green monkey Vero cells to IC50 for microfilariae Brugia malayi; assay type: ADME, cell-based; conditions: for selectivity ratio: Vero cells, read-out: Ratio CC50/IC50
In short: (§3)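 SI = CC50 (Vero, resazurin assay) / IC50. IC50 came from % motility inhibition of adult female worms or mf over two-fold dilutions from MIC down to 0.3 µg/mL. It was derived from a concentration vs % motility-inhibition plot.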

[3] = Selectivity ratio of CC50 for african green monkey Vero cells to IC50 for adult Brugia malayi; assay type: ADME, cell-based; conditions: vero; in short: as §3
Brugia malayi [4] = test: Antifilarial activity against adult Brugia malayi assessed as inhibition of motility at 31.25 ug/ml incubated for 48 hrs followed by washout measured after 1 hr in the absence of drug by microscopic analysis; assay type: functional
In short: (§4)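 Single fully motile female worms from jird peritoneal cavity were exposed in duplicate wells (1000 µL RPMI 1640, antibiotics, 10% FBS) to two-fold dilutions from 31.25 µg/mL, 48 h, 37 °C, CO2. Worms were moved to drug-free medium and motility was read microscopically 1 h later. Result is % motility reduction vs untreated control.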

Brugia malayi [5] = test: Antifilarial activity against adult Brugia malayi at 31.25 ug/ml by MTT assay relative to control; assay type: functional
In short: (§5)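 Adult female worms were recovered from jird peritoneal cavity 120–150 days after i.p. L3 inoculation. One worm per well sat in 1000 µL RPMI 1640 with antibiotics and 10% FBS, in duplicate, 48 h at 37 °C in CO2. After motility scoring, worms went through the MTT reduction assay. Result is % inhibition of MTT reduction vs untreated control.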

Brugia malayi [6] = test: Antifilarial activity against microfilariae Brugia malayi assessed as inhibition of motility at 31.25 ug/ml incubated for 48 hrs followed by washout measured after 1 hr in the absence of drug by microscopic analysis; assay type: functional
In short: (§6)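 Microfilariae came from jird peritoneal fluid passed through a 5.0 µm membrane filter. Twenty live mf per well in 200 µL medium, in duplicate, were given two-fold dilutions from 31.25 µg/mL. Incubation matched the adult worms (48 h, 37 °C, CO2). Motility was scored and reported as % reduction vs untreated control.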

Brugia malayi [7] = test: Antifilarial activity against microfilariae Brugia malayi assessed as inhibition of motility at 15.6 ug/ml incubated for 48 hrs followed by washout measured after 1 hr in the absence of drug by microscopic analysis; assay type: functional; in short: as §6
[8] = as §1; assay type: cell-based; conditions: chlorocebus sabaeus, Vero cells; in short: as §2
Brugia malayi [9] = test: Antifilarial activity against adult Brugia malayi assessed as inhibition of motility at 3.9 ug/ml incubated for 48 hrs followed by washout measured after 1 hr in the absence of drug by microscopic analysis; assay type: functional; in short: as §4
Brugia malayi [10] = test: Antifilarial activity against adult Brugia malayi assessed as inhibition of motility at 15.6 ug/ml incubated for 48 hrs followed by washout measured after 1 hr in the absence of drug by microscopic analysis; assay type: functional; in short: as §4
Brugia malayi [11] = test: Antifilarial activity against adult Brugia malayi after 48 hrs by MTT assay; assay type: functional, organism-based; in short: as §5
Brugia malayi [12] = test: Antifilarial activity against adult Brugia malayi infected in jird assessed as worm mortality at 50 mg/kg, ip administered for 5 consecutive days measured on day 51; assay type: functional; conditions: route intraperitoneal
In short: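 Jirds carrying intraperitoneally transplanted adult B. malayi (sub-periodic strain), 5 animals per group, dosed daily for 5 days. Killed on day 51 after a 50-day observation period. Worms recovered from the peritoneal cavity and scored microscopically for motility, death or encapsulation, giving % adulticidal activity over untreated control, mean ± SE. Live females teased in PBS pH 7.2 to score uterine-content abnormalities as sterilization.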

Brugia malayi [13] = test: Antifilarial activity against adult Brugia malayi infected in jird assessed as sterilized female worm at 50 mg/kg, ip administered for 5 consecutive days measured on day 51; assay type: functional; conditions: route intraperitoneal
In short: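 In the i.p.-transplanted adult B. malayi jird model, 50 mg/kg was given i.p. for 5 consecutive days, 5 animals per group. Necropsy on day 51 recovered peritoneal worms. Live females were teased in PBS pH 7.2 and uterine oocytes, eggs and mf checked microscopically for abnormality or death. Result is % sterilized females.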

Brugia malayi [14] = test: Antifilarial activity against adult Brugia malayi at 3.9 ug/ml by MTT assay relative to control; assay type: functional; in short: as §5
Brugia malayi [15] = test: Antifilarial activity against microfilariae Brugia malayi assessed as inhibition of motility at 7.8 ug/ml incubated for 48 hrs followed by washout measured after 1 hr in the absence of drug by microscopic analysis; assay type: functional; in short: as §6
Brugia malayi [16] = test: Antifilarial activity against adult Brugia malayi assessed as inhibition of motility at 7.8 ug/ml incubated for 48 hrs followed by washout measured after 1 hr in the absence of drug by microscopic analysis; assay type: functional; in short: as §4
Brugia malayi [17] = test: Antifilarial activity against adult Brugia malayi at 7.8 ug/ml by MTT assay relative to control; assay type: functional; in short: as §5
Brugia malayi [18] = test: Antifilarial activity against adult Brugia malayi at 15.6 ug/ml by MTT assay relative to control; assay type: functional; in short: as §5
Brugia malayi [19] = test: Antifilarial activity against microfilariae Brugia malayi assessed as inhibition of motility at 3.9 ug/ml incubated for 48 hrs followed by washout measured after 1 hr in the absence of drug by microscopic analysis; assay type: functional; in short: as §6
[20] = Brugia malayi, 48 h, read-out: IC50

Row | Molecule | inhibition at 31.25 µg/mL (Brugia malayi [4]) [%] | inhibition at 31.25 µg/mL (Brugia malayi [5]) [%] | inhibition at 31.25 µg/mL (Brugia malayi [6]) [%] | inhibition at 15.6 µg/mL (Brugia malayi [7]) [%] | CC50 at 72 h [8] [µg/mL] | inhibition (Brugia malayi [10]) | MIC (Brugia malayi [11]) | Activity (Brugia malayi [12]) [%] | MIC (Brugia malayi [1]; Brugia malayi, 48 h) [µg/mL] | IC50 (Brugia malayi [1]; [20]) [µg/mL] | Activity (Brugia malayi [13]) [%] | inhibition at 7.8 µg/mL (Brugia malayi [15]) [%] | selectivity ratio [2] | inhibition (Brugia malayi [16]) | inhibition at 7.8 µg/mL (Brugia malayi [17]) [%] | inhibition at 15.6 µg/mL (Brugia malayi [18]) [%] | further results
1 | IVERMECTIN | – | – | – | – | – | – | – | – | – | – | – | – | – | – | – | – | CC50 (Vero): 52.84 µg/mL; IC50 (Brugia malayi [1]): 3.62 µg/mL; Ratio CC50/IC50 ([2]; vero): > 27.62; Ratio CC50/IC50 [3]: > 62.11
2 | Oc1ccc([C@H]2Oc3cc(O)cc(O)c3C[C@H]2O)cc1 [EPIAFZELECHIN (2R,3R)(-)] | 50 | 14.8 | 59 | – | – | – | – | – | – | – | – | – | – | – | – | – | –
3 | CC/C=C\C/C=C\C/C=C\CCCCCCCC(=O)OC[C@H](CO[C@@H]1O[C@H](CO[C@H]2O[C@H](CO)[C@H](O)[C@H](O)[C@H]2O)[C@H](O)[C@H](O)[C@H]1O)OC(=O)CCCCCCCCCCCCCCC | 50 | 30 | 100 | 95 | > 100 | inactive | inactive | -45.8 | 31.2 (≈ 34.1 µM) | 2.7 (≈ 2.95 µM) | 0 | 90 | > 37 | inactive | 0 | 0 | inhibition (Brugia malayi [9]): inactive; inhibition at 3.9 µg/mL (Brugia malayi [14]): 0%; inhibition at 3.9 µg/mL (Brugia malayi [19]): 70%
4 | Oc1cc(O)c2c(c1)O[C@H](c1ccc(O)c(O)c1)[C@H](O)C2 [(-)-EPICATECHIN] | 50 | 34.8 | 50 | – | – | – | – | – | – | – | – | – | – | – | – | – | –
5 | Oc1cc(O)c2c(c1)O[C@@H](c1ccc(O)c(O)c1)[C@H](O)C2 [(-)-CATECHIN] | 60 | 43.2 | 60 | – | – | – | – | – | – | – | – | – | – | – | – | – | –
6 | CCCCCCCCCCCCCCCCCCCCCCCCCCCCO [OCTACOSANOL] | 50 | 32.6 | 100 | 95 | > 100 | inactive | inactive | -49.95 | 31.2 (≈ 76.1 µM) | 3.26 (≈ 7.94 µM) | 0 | 85 | > 30.7 | inactive | 0 | 0 | –
